Source: PubChem (several laboratories)
ATG4B inh: ATG4B protease inhibitors, primary screen, biochemical, fluorescence, uHTS; ATG4B cleavage of LC3-PLA2, NBD-HPC fluorescence, 1 h; inhibition, % at 8.33 µM; 340,000 compounds, 0.51% hits; Cysteine protease ATG4B (Homo sapiens), Q9Y4P1; in the data active means inhibition above about 40%
Target sequence (Q9Y4P1 whole entry, looked up): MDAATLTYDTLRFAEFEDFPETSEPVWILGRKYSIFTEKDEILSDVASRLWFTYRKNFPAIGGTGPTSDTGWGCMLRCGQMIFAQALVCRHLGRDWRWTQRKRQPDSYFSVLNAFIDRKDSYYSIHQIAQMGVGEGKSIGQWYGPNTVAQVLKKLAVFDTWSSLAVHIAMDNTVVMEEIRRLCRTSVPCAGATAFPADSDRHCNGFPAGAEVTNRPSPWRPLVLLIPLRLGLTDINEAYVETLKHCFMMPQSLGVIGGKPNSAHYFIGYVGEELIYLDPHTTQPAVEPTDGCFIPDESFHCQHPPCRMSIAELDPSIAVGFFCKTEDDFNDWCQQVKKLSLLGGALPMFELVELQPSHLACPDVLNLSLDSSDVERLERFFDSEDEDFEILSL
MEKK2 WT-MEK5: modulators of MEK5 binding to wildtype MEKK2, primary screen, biochemical, multiplex bead flow cytometry, Alexa488-MEK5; Mitogen-activated protein kinase kinase kinase 2 (Homo sapiens), Q9Y2U5; 290,000 compounds, 1.1% hits; Alexa488-MEK5 binding to MEKK2 WT; actives lie on both sides; binding response (% of control), % at 10 µM; in the data active means binding response below about 67% or above about 130%
MEKK3 PB1 HTS: modulators of MEKK3-MEK5 PB1 binding, primary screen, biochemical, wildtype MEKK3, multiplex bead flow cytometry, Alexa488-MEK5; Mitogen-activated protein kinase kinase kinase 3 (Homo sapiens), Q99759; bead-based flow cytometry, Alexa488-MEK5 binding to MEKK3; actives lie on both sides; 0 = blocked by unlabeled MEK5, 100 = vehicle; binding response (% of control), % at 10 µM; 290,000 compounds, 1.4% hits; AID 1529, 2009;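 active means binding response more than 3 SD above or below the average of its plate-row segment, actives on both sides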;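 further: Alexa488 bead fluorescence after subtracting the streptavidin-only scavenger bead signal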
Dynein transport: inhibitors of GR-EGFP nuclear translocation, primary screen, dynein cargo transport inhibitor project, imaging, high-content, 3617.4 mouse cells | test concentration mostly 20 µM; stimulated with dexamethasone, 1 µM; active compounds read low | 220,000 compounds, 0.47% hits | z-score, hits read low;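 active means plate z-score of nuclear minus cytoplasmic receptor signal below a set negative limit, without overly bright fluorescence or cell loss, cut at about -3.5 in these data, passing the limit was not always enough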;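 further: z-score of nuclear minus cytoplasmic ring GR-EGFP intensity difference per well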
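Buffer or medium: tet-free medium with charcoal-stripped serum / Also added: dexamethasone agonist, 1.0 µM final, for 30 min / Timing: induction 48 h, compound 1 h, agonist 30 min / Measured by: high-content fluorescence imaging after fixation / Read-out: nuclear-to-cytoplasmic GR-EGFP distribution per well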
MEKK2 mut-MEK5: MEK5 binding signal on mutant MEKK2 PB1, primary screen, biochemical, multiplex bead flow cytometry, Alexa488-MEK5 | Alexa488-MEK5 binding to MEKK2 mutant | percent response, % at 10 µM | 290,000 compounds, 0.35% hits | AID 1530, 2009; in the data active means percent response above about 24%, passing the limit was not always enough
Beta2AR agonist: beta2AR agonists driving receptor internalization, primary screen, cell-based, FAP fluorogen, flow cytometry; response, % (concentration not given with the values); 340,000 compounds, 0.43% hits; Beta-2 adrenergic receptor (Homo sapiens), P07550; Am2.2-beta2AR cells; AID 504454, 2011;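 active means response above a set limit, near 3 SD of response in nonfluorescent compounds, cut at about 42% in these data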
A number is an active result; [ ] = dose if it differs, or a comment. In the library only some 2.9% were active in any assay of this set; here they are far more common.

How did Cc1oc2c(c1C(=O)c1ccccc1)C(=O)C(=O)c1ccccc1-2 do in these assays?
ATG4B inh: inactive; MEKK2 WT-MEK5: inactive; MEKK3 PB1 HTS: inactive; Dynein transport: inactive; MEKK2 mut-MEK5: inactive; Beta2AR agonist: 98.5

How did CN=c1scc(C)n1/N=C/c1ccc(O)c(O)c1O do in these assays?
ATG4B inh: inactive; MEKK2 WT-MEK5: inactive; MEKK3 PB1 HTS: inactive; Dynein transport: inactive; MEKK2 mut-MEK5: inactive; Beta2AR agonist: 69

Results for O=C1Nc2ccc(Br)cc2/C1=C/C(=O)c1ccc2c(c1)OCO2 ?
ATG4B inh: inactive; MEKK2 WT-MEK5: inactive; MEKK3 PB1 HTS: inactive; Dynein transport: inactive; MEKK2 mut-MEK5: inactive; Beta2AR agonist: 55

Results for COC(=O)c1ccc(CSc2nc3scc(-c4cccs4)c3c(=O)[nH]2)o1 ?
ATG4B inh: 53.5; MEKK2 WT-MEK5: inactive; MEKK3 PB1 HTS: inactive; Dynein transport: inactive; MEKK2 mut-MEK5: inactive; Beta2AR agonist: inactive

What do the screens show for `O=C(C1CCN(c2nnc(-n3cccc3)s2)CC1)N1CCN(Cc2ccc3c(c2)OCO3)CC1`?
ATG4B inh: inactive; MEKK2 WT-MEK5: inactive; MEKK3 PB1 HTS: inactive; Dynein transport: inactive; MEKK2 mut-MEK5: inactive; Beta2AR agonist: inactive

Results for CCCS(=O)(=O)c1nc(S(=O)(=O)c2ccc(Cl)cc2)c(N2CCC(O)CC2)s1 ?
ATG4B inh: inactive; MEKK2 WT-MEK5: inactive; MEKK3 PB1 HTS: inactive; MEKK2 mut-MEK5: inactive; Beta2AR agonist: inactive

How did CCOC(=O)C1CCCCN1Cc1ccc(-c2ccccc2)cc1 (stereo unspecified) do in these assays?
ATG4B inh: inactive; MEKK2 WT-MEK5: inactive; MEKK3 PB1 HTS: inactive; MEKK2 mut-MEK5: inactive; Beta2AR agonist: inactive

How did Cc1ccc(/C=N/Nc2cn[nH]c(=O)n2)o1 do in these assays?
ATG4B inh: inactive; MEKK2 WT-MEK5: inactive; MEKK3 PB1 HTS: inactive; Dynein transport: inactive; MEKK2 mut-MEK5: inactive; Beta2AR agonist: inactive

How did Cc1ccc(-n2nnnc2SCC(=O)NC2CCCc3ccccc32)c(C)c1 (stereo unspecified) do in these assays?
ATG4B inh: inactive; MEKK2 WT-MEK5: inactive; MEKK3 PB1 HTS: inactive; Dynein transport: inactive; MEKK2 mut-MEK5: inactive; Beta2AR agonist: inactive

How did Cc1ccc(-c2nn(-c3ccccc3)cc2/C=N/NC(=O)CSc2nnc(C)n2-c2ccccc2)cc1 do in these assays?
ATG4B inh: inactive; MEKK2 WT-MEK5: inactive; MEKK3 PB1 HTS: inactive; Dynein transport: inactive; MEKK2 mut-MEK5: inactive; Beta2AR agonist: 89

What do the screens show for `Cc1ccc(C(=O)c2oc3ccc(Cl)cc3c2NC(=O)CN2CCN(C)CC2)cc1`?
ATG4B inh: inactive; MEKK2 WT-MEK5: 160.0; MEKK3 PB1 HTS: inactive; MEKK2 mut-MEK5: inactive; Beta2AR agonist: inactive

Results for COc1ccc(NCC(=O)n2c(C)c(C)c3ccccc32)cc1 ?
ATG4B inh: inactive; MEKK2 WT-MEK5: inactive; MEKK3 PB1 HTS: inactive; Dynein transport: inactive; MEKK2 mut-MEK5: inactive; Beta2AR agonist: inactive

What do the screens show for `CC1(C)CC2CC(C)(CN2C(=O)COC(=O)c2ccc(NC(=O)CC#N)cc2)C1` (stereo unspecified)?
ATG4B inh: inactive; Beta2AR agonist: inactive

Results for N#Cc1ccc(Nc2nc(-c3ccc(O)cc3O)cs2)cc1C(F)(F)F ?
ATG4B inh: 41; Beta2AR agonist: inactive

What do the screens show for `CCOc1cccc2sc(N(CCCN(C)C)C(=O)c3ccc(S(=O)(=O)N(C)Cc4ccccc4)cc3)nc12`?
ATG4B inh: inactive; MEKK2 WT-MEK5: 233.0; MEKK3 PB1 HTS: inactive; MEKK2 mut-MEK5: 62.0; Beta2AR agonist: inactive

What do the screens show for `O=C1C(Cl)=C(Nc2ccc(O)cc2)C(=O)c2ccccc21`?
ATG4B inh: inactive; MEKK2 WT-MEK5: inactive; MEKK3 PB1 HTS: inactive; Dynein transport: inactive; MEKK2 mut-MEK5: inactive; Beta2AR agonist: 73.2

What do the screens show for `CCOC(=O)c1c(C)[nH]c(C)c1C(=O)CSc1nc2ccccc2[nH]1`?
ATG4B inh: inactive; MEKK2 WT-MEK5: inactive; MEKK3 PB1 HTS: inactive; Dynein transport: inactive; MEKK2 mut-MEK5: inactive; Beta2AR agonist: inactive
